MIN6 prolif: inducers of MIN6 beta-cell proliferation, primary screen, ATP luminescence, uHTS. MIN6 cells proliferation, ATPlite luminescence, 48 h; cells starved in 0.2% serum; 100% = growth in 10% serum. proliferation, % at 10 µM. hit rate 0.29% among 330,000;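 active = compounds whose signal lies at least 3.5 SD above the mean of all wells on their plate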;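 also: 0% = DMSO-treated cells in low-serum medium and 100% = 10% serum control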
DAGLB inh: DAGLB lipase inhibitors, primary screen, biochemical, fluorescence, HTS. inhibition, % at 5.17 µM. Diacylglycerol lipase-beta (Homo sapiens), Q8NCG7. HEK293T DAGLB membrane lysate, EnzChek fluorogenic substrate. AID 504411, 2011. hit rate 0.059% among 340,000; in the data active = inhibition above about 34%;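 also: 0% = enzyme with vehicle and 100% = wells lacking enzyme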
NRP1-CendR mod: modulators of CendR peptide binding to NRP-1, primary screen, biochemical, fluorescence polarization, uHTS. hit rate 0.85% among 360,000. inhibition, % at 25 µM. AID 602438, 2012. Neuropilin-1 (Homo sapiens), O14786. FAM-RPARPAR peptide binding to NRP-1;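 active = inhibition or corrected inhibition above about 18%, plus a signal ratio from 0.5 to 1.5, limit read from the data, passing the limit was not always enough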
Myeloid diff 2: induction of myeloid progenitor differentiation, primary screen, cell-based, flow cytometry, MLPCN library | ER-HoxA9 myeloid progenitors, lysozyme-GFP differentiation | calls only at 10 µM | hit rate 1% among 360,000;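 active = normalized GFP-positive differentiation at or above the plate's own cutoff, the solvent-only control mean plus 3 SD; inconclusive = no clear call, values can overlap the other calls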;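 also: cells exposed to compound for four days before flow analysis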
SENP1 FRET inh: human SENP1 catalytic domain inhibitors, primary screen, biochemical, FRET, uHTS. recombinant SENP1 catalytic domain, CyPet-SUMO1-YPet FRET cleavage. inhibition, % at 10 µM. hit rate 0.21% among 360,000. AID 624204, 2012;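 active = inhibition at least 30% at 10 µM, raw YFP signal under a set limit, fluorescence ratio 0.5 to 1.5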;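 also: 0% = enzyme with DMSO and 100% = no enzyme wells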
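Controls: no-enzyme wells low, DMSO-plus-enzyme wells high control. Test system: human recombinant His6-tagged SENP1 catalytic domain enzyme. Reagent: SFCypet-SUMO1-SFYpet FRET protein substrate, 25 nM final. Doses: one dose per compound, 10 µM, 0.5% DMSO. Detection: FRET, CFP and YFP emission. Timing: 50 min reaction at room temperature.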
MT1-MMP act inh: blockers of MT1-MMP proenzyme processing, primary screen, HT1080 RFP-PRO-GFP cells, GFP/RFP fluorescence; GFP/RFP ratio fluorescence, overnight; percent of plate control window, DMSO zero; GFP/RFP ratio change, % at 20 µM; hit rate 0.061% among 360,000; AID 651647, 2012;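 active = GFP/RFP ratio change of at least 30% with cell ATP level not reduced by more than half and red fluorescence within 50% of control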
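Compound: 20 µM single dose, 1% DMSO / System: HT1080 RFP-PRO-GFP cells / Controls: DMSO and RFP-L50D-GFP cell wells / Read-out basis: GFP/RFP fluorescence ratio / Schedule: overnight compound exposure at 37 °C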
DAGLB inh conf: DAGLB lipase inhibitors, retest, confirmation, biochemical, fluorescence, HEK293T membranes; shares compounds with DAGLB inh; HEK293T DAGLB membrane lysate, EnzChek fluorogenic substrate; inhibition, % at 5.17 µM; hit rate 73% among 190;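 active = mean inhibition over triplicate wells above a set limit taken from the primary lipase screen, cut at about 34% in these data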;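 also: 0% = DAGLB with DMSO and 100% = wells lacking DAGLB enzyme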
* = called active by the depositor; i = inactive; ? = inconclusive; · = not tested or not shown. Most compounds without a hit are left out; they make up all but 2.4% or so of the library.

SMILES	MIN6 prolif	DAGLB inh	NRP1-CendR mod	Myeloid diff 2	SENP1 FRET inh	MT1-MMP act inh	DAGLB inh conf
N#CCCN1CCN(CCC#N)CC1	-1	1	-9	i	0	-1	·
COC(C[C@@H]1O[C@@H]1[C@H](O)[C@H](C)OCc1ccccc1)OC	-3	0	19	i	3	-3	·
OC1(C#Cc2c(-c3ccsc3)oc3ccc(N4CCOCC4)cc23)CCCCC1	-7	3	4	i	-7	6	·
O=C(CCN1CCN(C(c2ccccc2)c2ccccc2)CC1)N/N=C/c1ccc(O)cc1	0	-1	-6	i	3	2	·
Nc1ccc(N=Nc2ccccc2)c2cccnc12	-2	37*	5	i	2	8	42*
O=S(=O)(O)c1cccc(N=Nc2c(O)ccc3ccccc23)c1	0	37*	-18	i	13	21	37*
COc1ccc(NC(=S)NNc2ccc(S(=O)(=O)Nc3ccccc3C(=O)O)cc2[N+](=O)[O-])cc1	-5	43*	7	i	2	10	48*
Cc1ccc(/C=C/C(=O)c2ccccc(=O)c2O)cc1C	·	10	-42	i	-69	-11	·
COc1cccc(C(=O)Nc2cccc(C(=O)NC3=NN(c4c(Cl)cc(Cl)cc4Cl)C(=O)C3)c2)c1	-6	36*	-30	i	-7	-3	17
COCCNC(=O)Cn1nc(-c2ccccc2F)ccc1=O	0	2	-1	i	-1	-1	·
CN(C)C(=O)c1cnc(-c2ccccc2)nc1-c1ccccc1	-1	-4	4	i	1	-1	·
O=C1c2ccccc2C(=O)c2c1cccc2N1CCCC1	·	36*	12	i	5	25	39*
COc1ccc(N(CC(=O)NCc2ccco2)S(C)(=O)=O)cc1	0	65*	-11	i	-3	5	-9
CC(=O)C1=C(O)C(=O)N(c2cc(C(C)(C)C)on2)C1c1ccc(Br)cc1 (stereo unspecified)	-3	46*	-11	i	2	13	42*
O=C(NN1C(=O)/C(=C/c2ccc(O)c([N+](=O)[O-])c2)SC1=S)c1ccccc1Cl	0	45*	-172	i	32*	28	42*
CN(C)c1ccc(N=Nc2ccccc2C(=O)OCC(=O)Nc2ccccc2C(F)(F)F)cc1	·	35*	12	i	5	11	59*
O=C(N/N=C/c1ccc(O)c(O)c1O)/C(=C/c1ccc([N+](=O)[O-])cc1)NC(=O)c1ccccc1	-5	35*	-2	i	4	5	19
O=[N+]([O-])c1cccc(-c2ccc(/C=N/Nc3nc(N4CCCCC4)nc(N4CCCCC4)n3)o2)c1	-1	-2	-2	i	3	-7	·
Oc1c(Br)cc(Br)cc1/C=N/NC(=S)N[C@H]1CC2C=CC1C2 (stereo partly specified)	-4	35*	-8	i	-34	2	27
COC(C[C@H]1O[C@@H]1C(=O)COCc1ccccc1)OC	-2	·	·	·	·	·	·
O=C1CC(c2ccccc2)=C(c2ccccc2)C1	·	71*	0	i	3	-1	-5
CCC1CCC/C1=N\NC(=O)CCC(=O)Nc1ccccc1Cl (stereo unspecified)	1	-1	-1	i	2	0	·
CCN(CC)CCCNC(=O)c1cc2nc3c(c(C(F)(F)F)n2n1)CCc1ccccc1-3	-5	1	2	i	-5	7	·
COc1ccc(CN2CC(=O)N3[C@H]4c5ccccc5OC[C@@H]4[C@H](c4ccccc4)[C@]3(C)C2=O)cc1	-7	-9	-9	i	6	-17	·
Cc1cc(C)c(S(=O)(=O)/N=C2\C=C(Nc3ccc(C(=O)O)cc3)C(=O)c3ccccc32)c(C)c1	-4	36*	23	i	-1	16	39*
SMILES	MIN6 prolif	DAGLB inh	NRP1-CendR mod	Myeloid diff 2	SENP1 FRET inh	MT1-MMP act inh	DAGLB inh conf
Cc1ccc(NC(=O)Nc2cccnc2)cc1NC(=O)Nc1cccnc1	-5	37*	7	i	-1	1	32
N#C/C(N=Nc1ccccc1O)=N\Nc1ccccc1O	-9	41*	8	i	33*	-50	83*
O=c1oc2ccccc2cc1-c1nc2c(s1)CCc1ccccc1-2	-4	-21	-12	i	-23	-14	·
O=c1[nH]c(=O)n(C2OC(CO)C(O)C2O)cc1Br (stereo unspecified)	-3	0	5	i	-1	2	·
COc1ccc(C=NNc2ccc(S(=O)(=O)Nc3ccccc3C(=O)O)cc2[N+](=O)[O-])c(OC)c1	-4	43*	20	i	5	27	43*
O=C(NCCc1ccccc1)C1CCN(c2ncccn2)CC1	1	0	4	i	-2	-7	·
CCOc1ccc(NC(=O)c2ccc3c(c2)S(=O)(=O)N=C2CCCCCN23)cc1	·	-4	-9	i	0	2	·
O=C(CSc1nc2ccccc2o1)N1CCCC1	-2	49*	6	i	3	2	1
O=C(CCl)NC(Cc1ccccc1)C(=O)OCC(=O)c1ccc(-c2ccccc2)cc1 (stereo unspecified)	·	2	4	?	0	10	·
CN1CCc2c(sc(/N=C/c3ccco3)c2C(N)=O)C1	-2	-3	-6	i	-20	-24	·
CN(c1ccccc1)c1ccc(/C=C(/CCC(=O)O)c2nc3ccccc3s2)cc1[N+](=O)[O-]	·	35*	-12	i	7	4	50*
O=C1NC(=Nc2ccccc2Cl)S/C1=C\c1cccc([N+](=O)[O-])c1O	-5	36*	-122	i	58*	2	32
CCc1ccc(S(=O)(=O)/N=C2\C=C(Nc3ccc(O)cc3)C(=O)c3ccccc32)cc1	-4	40*	16	?	3	-6	51*
